Results published in ChEMBL document CHEMBL1122777, “Effect of tellurium position on the myocardial uptake of radioiodinated 18-iodotellura-17-octadecenoic acid analogues” (1984).

Experiments:
[1] = Ratio of heart to liver uptake after 5 min was determined in female Fischer rats after [125I]-labeled compound complexed with bovine serum albumin was injected intravenously; format: functional
Procedure, shortened: (§1)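 Female Fischer 344 rats (food and water ad libitum) given the 125I-labelled fatty acid in 6% bovine albumin with 10% final ethanol, filtered, 0.5 mL into a lateral tail vein under ether anaesthesia. Four rats per time point. Tissue activity expressed as % injected dose/g against assayed injectate standards. Mean heart/tissue ratios were calculated from mean %ID/g values.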

[2] = Ratio of heart to kidneys uptake after 60 min was determined in female Fischer rats after [125I]-labeled compound complexed with bovine serum albumin was injected intravenously; format: functional, Heart/Kidney; procedure, shortened: as §1
[3] = test system: Rattus norvegicus; test: Kidney uptake after 5 min was determined in female Fischer rats after [125I]-labeled compound complexed with bovine serum albumin was injected intravenously; format: functional
Procedure, shortened: (§2)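 Female Fischer 344 rats (fed ad libitum) under ether anaesthesia received the ¹²⁵I fatty acid in a lateral tail vein. Dose was ~3.8–4.8 μCi per rat (sp act ~125–240 mCi/mmol), given in 0.5 mL 6% bovine albumin (final ethanol 10%) after filtration. Four rats per time point were used. Tissue radioactivity is % injected dose/g, mean with range, calculated against standards of the injected solution.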

[4] = test system: Rattus norvegicus; test: Blood uptake after 30 min was determined in female Fischer rats after [125I]-labeled compound complexed with bovine serum albumin was injected intravenously; format: functional; procedure, shortened: as §2
[5] = test system: Rattus norvegicus; test: Uptake in lungs after 4 hr was determined in female Fischer rats after [125I]-labeled compound complexed with bovine serum albumin was injected intravenously; format: functional
Procedure, shortened: (§3)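 Female Fischer 344 rats with free access to food and water. The 125I-labelled fatty acid (~3.8–4.8 μCi; sp act. ~125–240 mCi/mmol) was complexed with 6% bovine serum albumin (10% final ethanol), filtered, and 0.5 mL was injected via a lateral tail vein under ether anaesthesia. Four rats per time point. Values are mean % injected dose/g, calculated against injectate standards. Thyroid weight was taken as 7.5 mg/100 g body weight.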

[6] = test system: Rattus norvegicus; test: Blood uptake after 4 hr was determined in female Fischer rats after [125I]-labeled compound complexed with bovine serum albumin was injected intravenously; format: functional; procedure, shortened: as §2
[7] = Ratio of heart to kidneys uptake after 240 min was determined in female Fischer rats after [125I]-labeled compound complexed with bovine serum albumin was injected intravenously; format: functional, Heart/Kidney; procedure, shortened: as §1
[8] = Ratio of heart to lungs uptake after 30 min was determined in female Fischer rats after [125I]-labeled compound complexed with bovine serum albumin was injected intravenously; format: functional; procedure, shortened: as §1
[9] = Ratio of heart to kidneys uptake after 30 min was determined in female Fischer rats after [125I]-labeled compound complexed with bovine serum albumin was injected intravenously; format: functional, Heart/Kidney; procedure, shortened: as §1
[10] = test system: Rattus norvegicus; test: Heart uptake after 5 min was determined in female Fischer rats after [125I]-labeled compound complexed with bovine serum albumin was injected intravenously; format: functional; procedure, shortened: as §2
[11] = test system: Rattus norvegicus; test: Uptake in lungs after 60 min was determined in female Fischer rats after [125I]-labeled compound complexed with bovine serum albumin was injected intravenously; format: functional; procedure, shortened: as §3
[12] = Ratio of heart to liver uptake after 30 min was determined in female Fischer rats after [125I]-labeled compound complexed with bovine serum albumin was injected intravenously; format: functional; procedure, shortened: as §1
[13] = Ratio of heart to liver uptake after 240 min was determined in female Fischer rats after [125I]-labeled compound complexed with bovine serum albumin was injected intravenously; format: functional; procedure, shortened: as §1
[14] = test system: Rattus norvegicus; test: Uptake in lungs after 30 min was determined in female Fischer rats after [125I]-labeled compound complexed with bovine serum albumin was injected intravenously; format: functional; procedure, shortened: as §3
[15] = test system: Rattus norvegicus; test: Liver uptake after 30 min was determined in female Fischer rats after [125I]-labeled compound complexed with bovine serum albumin was injected intravenously; format: functional; procedure, shortened: as §2
[16] = test system: Rattus norvegicus; test: Liver uptake after 1d was determined in female Fischer rats after [125I]-labeled compound complexed with bovine serum albumin was injected intravenously; format: functional; procedure, shortened: as §2
[17] = Ratio of heart to lungs uptake after 5 min was determined in female Fischer rats after [125I]-labeled compound complexed with bovine serum albumin was injected intravenously; format: functional; procedure, shortened: as §1
[18] = test system: Rattus norvegicus; test: Heart uptake after 60 min was determined in female Fischer rats after [125I]-labeled compound complexed with bovine serum albumin was injected intravenously; format: functional; procedure, shortened: as §2
[19] = Ratio of heart to blood uptake after 60 min was determined in female Fischer rats after [125I]-labeled compound complexed with bovine serum albumin was injected intravenously; format: functional; procedure, shortened: as §1
[20] = Ratio of heart to kidneys uptake after 120 min was determined in female Fischer rats after [125I]-labeled compound complexed with bovine serum albumin was injected intravenously; format: functional, Heart/Kidney; procedure, shortened: as §1
[21] = test system: Rattus norvegicus; test: Blood uptake after 5 min was determined in female Fischer rats after [125I]-labeled compound complexed with bovine serum albumin was injected intravenously; format: functional; procedure, shortened: as §2
[22] = test system: Rattus norvegicus; test: Heart uptake after 4 hr was determined in female Fischer rats after [125I]-labeled compound complexed with bovine serum albumin was injected intravenously; format: functional; procedure, shortened: as §2
[23] = test system: Rattus norvegicus; test: Heart uptake after 1d was determined in female Fischer rats after [125I]-labeled compound complexed with bovine serum albumin was injected intravenously; format: functional; procedure, shortened: as §2
[24] = test system: Rattus norvegicus; test: Liver uptake after 60 min was determined in female Fischer rats after [125I]-labeled compound complexed with bovine serum albumin was injected intravenously; format: functional; procedure, shortened: as §2
[25] = Ratio of heart to lungs uptake after 240 min was determined in female Fischer rats after [125I]-labeled compound complexed with bovine serum albumin was injected intravenously; format: functional; procedure, shortened: as §1
[26] = test system: Rattus norvegicus; test: Uptake in lungs after 1 day was determined in female Fischer rats after [125I]-labeled compound complexed with bovine serum albumin was injected intravenously; format: functional; procedure, shortened: as §3
[27] = test system: Rattus norvegicus; test: Liver uptake after 5 min was determined in female Fischer rats after [125I]-labeled compound complexed with bovine serum albumin was injected intravenously; format: functional; procedure, shortened: as §2
[28] = Ratio of heart to liver uptake after 120 min was determined in female Fischer rats after [125I]-labeled compound complexed with bovine serum albumin was injected intravenously; format: functional; procedure, shortened: as §1
[29] = Ratio of heart to kidneys uptake after 5 min was determined in female Fischer rats after [125I]-labeled compound complexed with bovine serum albumin was injected intravenously; format: functional, Heart/Kidney; procedure, shortened: as §1
[30] = Ratio of heart to blood uptake after 120 min was determined in female Fischer rats after [125I]-labeled compound complexed with bovine serum albumin was injected intravenously; format: functional; procedure, shortened: as §1
[31] = test system: Rattus norvegicus; test: Heart uptake after 30 min was determined in female Fischer rats after [125I]-labeled compound complexed with bovine serum albumin was injected intravenously; format: functional; procedure, shortened: as §2
[32] = test system: Rattus norvegicus; test: Blood uptake after 1d was determined in female Fischer rats after [125I]-labeled compound complexed with bovine serum albumin was injected intravenously; format: functional; procedure, shortened: as §2
[33] = test system: Rattus norvegicus; test: Thyroid uptake after 5 min was determined in female Fischer rats after [125I]-labeled compound complexed with bovine serum albumin was injected intravenously; format: functional; procedure, shortened: as §3
[34] = Ratio of heart to blood uptake after 5 min was determined in female Fischer rats after [125I]-labeled compound complexed with bovine serum albumin was injected intravenously; format: functional; procedure, shortened: as §1
[35] = Ratio of heart to liver uptake after 60 min was determined in female Fischer rats after [125I]-labeled compound complexed with bovine serum albumin was injected intravenously; format: functional; procedure, shortened: as §1
[36] = Ratio of heart to blood uptake after 240 min was determined in female Fischer rats after [125I]-labeled compound complexed with bovine serum albumin was injected intravenously; format: functional; procedure, shortened: as §1
[37] = Ratio of heart to lungs uptake after 60 min was determined in female Fischer rats after [125I]-labeled compound complexed with bovine serum albumin was injected intravenously; format: functional; procedure, shortened: as §1
[38] = Ratio of heart to blood uptake after 30 min was determined in female Fischer rats after [125I]-labeled compound complexed with bovine serum albumin was injected intravenously; format: functional; procedure, shortened: as §1
[39] = test system: Rattus norvegicus; test: Uptake in lungs after 5 min was determined in female Fischer rats after [125I]-labeled compound complexed with bovine serum albumin was injected intravenously; format: functional; procedure, shortened: as §3
[40] = test system: Rattus norvegicus; test: Liver uptake after 4 hr was determined in female Fischer rats after [125I]-labeled compound complexed with bovine serum albumin was injected intravenously; format: functional; procedure, shortened: as §2
[41] = Ratio of heart to lungs uptake after 120 min was determined in female Fischer rats after [125I]-labeled compound complexed with bovine serum albumin was injected intravenously; format: functional; procedure, shortened: as §1
[42] = test system: Rattus norvegicus; test: Blood uptake after 60 min was determined in female Fischer rats after [125I]-labeled compound complexed with bovine serum albumin was injected intravenously; format: functional; procedure, shortened: as §2
[43] = test system: Rattus norvegicus; test: Heart uptake after 120 min was determined in female Fischer rats after [125I]-labeled compound complexed with bovine serum albumin was injected intravenously; format: functional; procedure, shortened: as §2
[44] = test system: Rattus norvegicus; test: Heart uptake after 240 min was determined in female Fischer rats after [125I]-labeled compound complexed with bovine serum albumin was injected intravenously; format: functional; procedure, shortened: as §2

O=C(O)CCC[Te]CCCCCCCCCCC/C=C/I showed a Ratio [1] of 0.6, a Ratio [2] of 3.7 and an Injected dose/g [3] of 1.02%. For the same compound, the Injected dose/g [4] was 0.16%, the Injected dose/g [5] was 0.92% and the Injected dose/g [6] was 0.19%. The Ratio [7] was 4.3, the Ratio [8] was 3 and the Ratio [9] was 4.6. For the same compound, the Injected dose/g [10] was 3.99%, the Injected dose/g [11] was 1.16% and the Ratio [12] was 0.84. The Ratio [13] was 0.75, the Injected dose/g [14] was 1.54% and the Injected dose/g [15] was 5.53%. For the same compound, the Injected dose/g [16] was 3.64%, the Ratio [17] was 2.7 and the Injected dose/g [18] was 4.33%. For the same compound, the Ratio [19] was 23, the Ratio [20] was 4 and the Injected dose/g [21] was 0.11%. It also gave an Injected dose/g [22] of 3.57%, an Injected dose/g [23] of 3.96% and an Injected dose/g [24] of 7.33%. The Ratio [25] was 3.9, the Injected dose/g [26] was 0.71% and the Injected dose/g [27] was 6.56%. The Ratio [28] was 0.74, the Ratio [29] was 3.9 and the Ratio [30] was 20. For the same compound, the Injected dose/g [31] was 4.64%, the Injected dose/g [32] was 0.18% and the Injected dose/g [33] was 6.03%. For the same compound, the Ratio [34] was 37, the Ratio [35] was 0.59 and the Ratio [36] was 18. The Ratio [37] was 3.7, the Ratio [38] was 30 and the Injected dose/g [39] was 1.47%. The Injected dose/g [40] was 4.76%, the Ratio [41] was 3.6 and the Injected dose/g [42] was 0.19%.

Work on O=C(O)CCCCCCCCCCC[Te]CCC/C=C/I yielded a Ratio [1] of 0.17, a Ratio [2] of 1.6 and a Ratio [7] of 1.9. For the same compound, the Ratio [8] was 1.7, the Ratio [9] was 1.5 and the Injected dose/g [10] was 1.46%. The Ratio [12] was 0.29, the Ratio [13] was 0.39 and the Ratio [17] was 1.6. It also gave an Injected dose/g [43] of 1.03%, an Injected dose/g [18] of 1.81% and a Ratio [19] of 2.6. The Ratio [20] was 1.1, the Ratio [25] was 1.1 and the Injected dose/g [44] was 0.76%. It also gave a Ratio [28] of 0.42, a Ratio [29] of 1.5 and a Ratio [30] of 1.5. It also gave an Injected dose/g [31] of 1.52%, a Ratio [34] of 8 and a Ratio [35] of 0.41. The Ratio [36] was 1.2, the Ratio [37] was 1.6 and the Ratio [38] was 2.5. It also gave a Ratio [41] of 1.3.
